According to ChEMBL document CHEMBL3525980, “Compartmentalization and antiviral effect of efavirenz metabolites in blood plasma, seminal plasma, and cerebrospinal fluid” (Drug Metab Dispos, 2013):
≈ marks a conversion by molar mass, not a printed value.

Columns and labels:
Cytochrome P450 2B6 [1] = target: T1, Cytochrome P450 2B6 (Homo sapiens, UniProt P20813); experiment: Drug metabolism of the compound assessed as CYP2B6 (unknown origin)-mediated formation of dihydroxylated metabolites with retention time of 1.73 mins at 5 uM by UPLC-MS/MS analysis; assay type: ADME; settings: 104 s
T1 sequence (P20813 whole entry): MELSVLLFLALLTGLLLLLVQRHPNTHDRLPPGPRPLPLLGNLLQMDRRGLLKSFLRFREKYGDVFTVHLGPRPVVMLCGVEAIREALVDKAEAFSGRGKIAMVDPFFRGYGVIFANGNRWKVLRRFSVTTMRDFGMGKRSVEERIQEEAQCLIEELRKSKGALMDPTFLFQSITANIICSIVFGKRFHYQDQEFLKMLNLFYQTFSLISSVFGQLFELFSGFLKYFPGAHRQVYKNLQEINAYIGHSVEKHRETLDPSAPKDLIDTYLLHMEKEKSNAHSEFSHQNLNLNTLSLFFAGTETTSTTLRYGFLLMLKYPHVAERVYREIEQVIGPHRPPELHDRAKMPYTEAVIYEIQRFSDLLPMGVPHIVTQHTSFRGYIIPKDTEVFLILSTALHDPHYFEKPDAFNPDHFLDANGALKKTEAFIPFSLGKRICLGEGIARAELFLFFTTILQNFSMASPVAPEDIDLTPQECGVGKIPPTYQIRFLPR
In short: (§1)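 cDNA-expressed human CYPs (20 pmol/ml; panel 1A1–3A7) incubated with 5 μM substrate in 100 mM potassium phosphate, pH 7.4. 5-min equilibration at 37°C, then NADPH regenerating system, 60 min at 37°C. Acetonitrile stop, liquid–liquid extraction, UPLC-MS/MS detection of dihydroxylated products. Mean ± SD, n = 3.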

Liver microsome [2] = experiment: Drug metabolism in human liver microsomes assessed as formation of dihydroxylated metabolites with retention time of 1.56 mins at 20 uM by UPLC-MS/MS analysis; assay type: ADME; settings: 0.026 h
In short: (§2)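 Substrate at 20 μM with pooled human liver microsomes (1 mg/mL) in 100 mM potassium phosphate, pH 7.4. 5-min equilibration at 37°C, then NADPH regenerating system added, 60 min at 37°C. Stopped with acetonitrile, liquid–liquid extracted (hexane:ethyl acetate), and dihydroxylated products read by UPLC-MS/MS at MRM m/z 346 > 262.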

Liver microsome [3] = experiment: Drug metabolism in human liver microsomes assessed as formation of metabolites with retention time of 1.73 mins at 20 uM by UPLC-MS/MS analysis; assay type: ADME; settings: 104 s; in short: as §2
[4] = Drug level in human cerebrospinal fluid treated with 100 mg of efavirenz administered […] by UPLC-MS/MS analysis; assay type: ADME, tissue-based; settings: read-out: Drug uptake
In short: (§3)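 Patient samples (subjects on once-daily EFV regimen; paired plasma/CSF from 13 participants) extracted and total metabolite levels quantified by UPLC-MS/MS. Fluorinated EFV analog used as internal standard. MRM detection, calibrated linear 0.5–500 ng/ml. Values reported as median (IQR).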

Cytochrome P450 1A1 [5] = target: T2, Cytochrome P450 1A1 (Homo sapiens, UniProt P04798); experiment: Drug metabolism of the compound assessed as CYP1A1 (unknown origin)-mediated formation of dihydroxylated metabolites with retention time of 1.73 mins at 5 uM by UPLC-MS/MS analysis; assay type: ADME; settings: 104 s; in short: as §1
T2 sequence (P04798 whole entry): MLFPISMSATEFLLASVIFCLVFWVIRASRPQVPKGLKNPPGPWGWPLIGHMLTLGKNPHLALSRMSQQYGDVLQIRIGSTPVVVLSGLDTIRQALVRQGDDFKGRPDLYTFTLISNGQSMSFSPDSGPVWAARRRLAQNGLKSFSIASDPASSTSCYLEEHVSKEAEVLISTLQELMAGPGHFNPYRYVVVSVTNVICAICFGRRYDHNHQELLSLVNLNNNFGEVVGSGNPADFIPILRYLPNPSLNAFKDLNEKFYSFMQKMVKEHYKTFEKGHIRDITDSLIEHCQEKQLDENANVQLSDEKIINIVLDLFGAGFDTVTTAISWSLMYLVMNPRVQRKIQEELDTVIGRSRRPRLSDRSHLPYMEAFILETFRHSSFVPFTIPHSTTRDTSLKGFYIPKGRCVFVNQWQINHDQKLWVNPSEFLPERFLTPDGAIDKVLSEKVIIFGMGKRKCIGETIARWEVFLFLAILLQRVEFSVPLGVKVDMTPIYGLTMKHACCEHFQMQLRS

Cytochrome P450 2B6 [6] = target: T1, Cytochrome P450 2B6; experiment: Drug metabolism of the compound assessed as CYP2B6 (unknown origin)-mediated formation of dihydroxylated metabolites with retention time of 1.56 mins at 5 uM by UPLC-MS/MS analysis; assay type: ADME; settings: 0.026 h; in short: as §1
[7] = Blood plasma concentration in human treated with 100 mg of efavirenz administered […] by UPLC-MS/MS analysis; assay type: ADME, cell-free; in short: as §3
[8] = Fraction unbound in human seminal plasma treated with 100 mg of efavirenz administered every 4 hrs by ultrafiltration method; assay type: ADME
In short: (§4)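 Ultrafiltration through 10-kDa membrane of 100 μl sample preincubated 1 h at 37°C, centrifuged at 37°C with filtrate collected every 15 min for 45 min and measured by UPLC-MS/MS. Free level at time zero back-extrapolated by linear regression. […]. For blood plasma, metabolites were spiked into blank plasma lots.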

[9] = Seminal plasma concentration in human treated with 100 mg of efavirenz administered every 4 hrs by UPLC-MS/MS analysis; assay type: ADME, cell-free; settings: male
[10] = tested on: Human immunodeficiency virus 1; experiment: Antiviral activity against HIV1 expressing Env-green fluorescent fusion protein infected in PBMC assessed as inhibition of viral activity after 72 hrs by flow cytometry analysis; assay type: functional, organism-based; settings: Human immunodeficiency virus 1, 72 h
In short: (§5)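 Activated CD4+ T cells from PBMCs (PHA 0.5 μg/ml, IL-2 100 U/ml, 3 days, 37°C) seeded at 1 × 10^5/well in RPMI + 50% FBS with IL-2. Compound in DMSO (<0.1%) added 3 h before spinoculation with single-round HIV-1 Env-GFP reporter virus. GFP read by flow cytometry after 72 h. Infectivity is fraction unaffected relative to virus-only and no-virus controls.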

Cytochrome P450 1A1 [11] = target: T2, Cytochrome P450 1A1; experiment: Drug metabolism of the compound assessed as CYP1A1 (unknown origin)-mediated formation of dihydroxylated metabolites with retention time of 1.56 mins at 5 uM by UPLC-MS/MS analysis; assay type: ADME; settings: 0.026 h; in short: as §1
[12] = Ratio of drug level in seminal plasma to blood plasma in human at 100 mg administered every 4 hrs by UPLC-MS/MS analysis; assay type: ADME, cell-free; settings: male
Liver microsome [13] = experiment: Drug metabolism in human liver microsomes assessed as formation of metabolites with retention time of 1.92 mins at 20 uM by UPLC-MS/MS analysis; assay type: ADME; settings: 0.032 h; in short: as §2
Cytochrome P450 2B6 [14] = target: T1, Cytochrome P450 2B6; experiment: Drug metabolism of the compound assessed as CYP2B6 (unknown origin)-mediated formation of metabolites with retention time of 1.92 mins at 5 uM by UPLC-MS/MS analysis; assay type: ADME; settings: 0.032 h; in short: as §1
[15] = Seminal plasma protein binding in human treated with 100 mg of efavirenz administered every 4 hrs by ultrafiltration method; assay type: ADME, cell-free; settings: male, read-out: PPB (converted); in short: as §4
[16] = Blood plasma protein binding in human treated with 100 mg of efavirenz administered every 4 hrs by ultrafiltration method; assay type: ADME, cell-free; settings: read-out: PPB (converted); in short: as §4
[17] = Ratio of drug level in seminal plasma to blood plasma in human treated with 100 mg of efavirenz administered every 4 hrs by UPLC-MS/MS analysis; assay type: ADME, cell-free; settings: male
Cytochrome P450 2C8 = target: T3, Cytochrome P450 2C8 (Homo sapiens, UniProt P10632); experiment: Drug metabolism of the compound assessed as CYP2C8 (unknown origin)-mediated formation of dihydroxylated metabolites with retention time of 1.92 mins at 5 uM by UPLC-MS/MS analysis; assay type: ADME; settings: 0.032 h; in short: as §1
T3 sequence (P10632 whole entry): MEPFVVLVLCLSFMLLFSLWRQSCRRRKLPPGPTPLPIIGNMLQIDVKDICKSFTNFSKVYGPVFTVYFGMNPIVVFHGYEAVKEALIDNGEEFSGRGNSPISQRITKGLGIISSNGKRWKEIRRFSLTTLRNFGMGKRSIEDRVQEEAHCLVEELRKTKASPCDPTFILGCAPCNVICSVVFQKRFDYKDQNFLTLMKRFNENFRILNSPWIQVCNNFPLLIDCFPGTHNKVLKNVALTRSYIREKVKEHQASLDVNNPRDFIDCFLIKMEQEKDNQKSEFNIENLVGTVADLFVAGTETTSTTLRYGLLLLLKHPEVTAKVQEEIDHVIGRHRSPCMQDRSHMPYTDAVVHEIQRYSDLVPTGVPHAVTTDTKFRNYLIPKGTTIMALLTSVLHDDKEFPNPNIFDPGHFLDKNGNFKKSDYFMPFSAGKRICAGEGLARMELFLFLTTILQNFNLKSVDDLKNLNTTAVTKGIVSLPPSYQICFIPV

Plasma [18] = experiment: Drug metabolism in human seminal plasma assessed as retention time of dihydroxylated metabolites treated with 100 mg of efavirenz administered every 4 hrs by UPLC-MS/MS analysis; assay type: ADME, cell-free
Plasma [19] = experiment: Drug metabolism in human seminal plasma assessed as retention time treated with 100 mg of efavirenz administered every 4 hrs by UPLC-MS/MS analysis; assay type: ADME, cell-free
[20] = Drug metabolism in human seminal plasma assessed as formation of N- and O-linked glucuronidated metabolite at 100 mg administered every 4 hrs by UPLC-MS/MS analysis; assay type: ADME, cell-free
Plasma [21] = experiment: Drug metabolism in human blood plasma assessed as formation of N- and O-linked glucuronidated metabolite at 100 mg administered every 4 hrs by UPLC-MS/MS analysis; assay type: ADME, cell-free
[22] = Seminal plasma protein binding in human at 100 mg administered every 4 hrs by ultrafiltration method; assay type: ADME, cell-free; in short: as §4
Plasma [23] = experiment: Total seminal plasma concentration in human; assay type: ADME, cell-free
Plasma [24] = experiment: Total blood plasma concentration in human; assay type: ADME, cell-free
[25] = tested on: Human immunodeficiency virus 1; experiment: Antiviral activity against HIV1; assay type: functional, organism-based; in short: as §5
[26] = Blood plasma protein binding in human at 100 mg administered every 4 hrs by ultrafiltration method; assay type: ADME, cell-free; settings: read-out: PPB (converted); in short: as §4
[27] = Drug level in human cerebrospinal fluid; assay type: ADME, tissue-based; in short: as §3

| concentration [4] | concentration [7] | Cp(f) [8] | concentration at 4 h [9] | IC50 [10] | Drug metabolism (Liver microsome [13]) | Drug metabolism (Cytochrome P450 2B6 [14]) | fraction unbound at 4 h [15] | fraction unbound at 4 h [16] | Kp at 4 h [17] | Drug metabolism (Cytochrome P450 2C8) | SMILES | other results |
| --- | --- | --- | --- | --- | --- | --- | --- | --- | --- | --- | --- | --- |
| 3.37 ng/mL | 314 ng/mL | 10.16 ng/mL | 358 ng/mL | 0.0422 µg/mL (≈ 0.127 µM) | metabolite_detected | metabolite_detected | 0.038 | 0.0003 |  |  | O=C1Nc2c(O)cc(Cl)cc2[C@@](C#CC2CC2)(C(F)(F)F)O1 | Drug metabolism (Cytochrome P450 2B6 [1]): metabolite_detected; Drug metabolism (Liver microsome [2]): metabolite_detected; Drug metabolism (Liver microsome [3]): metabolite_detected; Drug metabolism (Cytochrome P450 1A1 [5]): metabolite_detected; Drug metabolism (Cytochrome P450 2B6 [6]): metabolite_detected; Drug metabolism (Cytochrome P450 1A1 [11]): metabolite_detected; Kp at 4 h [12]: 145 |
|  | 8.84 ng/mL | 6.55 ng/mL | 10.2 ng/mL | 0.0447 µg/mL (≈ 0.135 µM) | metabolite_detected | metabolite_detected | 0.619 | 0.0038 | 188 | metabolite_detected | O=C1Nc2cc(O)c(Cl)cc2[C@@](C#CC2CC2)(C(F)(F)F)O1 |  |
| 0.375 ng/mL | 5.63 ng/mL | 4.04 ng/mL | 5.43 ng/mL | 2.24 µg/mL (≈ 6.44 µM) |  |  | 0.846 | 0.0039 | 209 |  | O=C1Nc2c(O)cc(Cl)cc2[C@@](C#CC2(O)CC2)(C(F)(F)F)O1 | Retention time (Plasma [18]): 1.56 min; Retention_time (Plasma [19]): 1.56 min |
|  |  |  |  | 0.00036 µg/mL (≈ 0.00114 µM) | metabolite_detected | metabolite_detected |  |  |  | metabolite_detected | O=C1Nc2ccc(Cl)cc2[C@@](C#CC2CC2)(C(F)(F)F)O1 [EFAVIRENZ] | Drug metabolism [20]: metabolite_detected; Drug metabolism (Plasma [21]): metabolite_detected; PPB [22]: 95.1%; Cp (Plasma [23]): 95 ng/mL; Cp (Plasma [24]): 2170 ng/mL; IC50 [25]: 0.00051 µg/mL (≈ 0.00162 µM); fraction unbound at 4 h [26]: 0.0018; Drug uptake [27]: 19 ng/mL |
